In the EternaBench riboswitch data:

Tested on: MS2 coat protein
Assay: apparent Kd, MS2 coat protein; higher = weaker binding; RNA-MaP array; FMN 200 µM where present
Summary of the method: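 Designs on Illumina sequencing-chip clusters, transcribed by stalled E. coli RNA polymerase, were exposed to SNAP-549-labelled MS2 coat protein in doubling steps from 0.7 or 1.5 nM up to 3 µM, without and then with constant ligand. The buffer held 100 mM Tris-HCl pH 7.5, 80 mM KCl, 4 mM MgCl2, BSA, DTT, yeast tRNA and Tween-20. Apparent Kd values are medians of filtered per-cluster binding-curve fits to green signal normalised to red-channel RNA signal and control-cluster median Fmax.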

[1] = designed as: OFF switch for flavin mononucleotide, no ligand
[2] = ligand present: flavin mononucleotide, designed as: OFF switch for flavin mononucleotide
[3] = designed as: ON switch for flavin mononucleotide, no ligand
[4] = ligand present: flavin mononucleotide, designed as: ON switch for flavin mononucleotide

Sequence | apparent Kd [1] [nM] | apparent Kd [2] [nM] | apparent Kd [3] [nM] | apparent Kd [4] [nM]
CAUACACAUGAGGAUCACCCAUGUGAGGAUAUGCGUACGUUGUCCGUAGGCGACGUGCGCAGAAGGCGCGUGAG | 60.1 | 67.6 | – | –
CAUAUCGUAACAGGAUAUAUGAGUCCUACAUGAGGAUCACCCAUGUAGGUGAUCUAACGAGAUUAGUAGAAGGGUUACGAUAUG | – | – | 16.6 | 8.68
CAUAUCGUAAGAGGAUAUAUGAGUCCUACAUGAGGAUCACCCAUGUAGGUGAUCUAACGAGAUUAGUAGAAGGCUUACGAUAUG | – | – | 16.2 | 7.62
CAUAUGGGAGGAUAUGCAUAGAUAAAGAAACAUGUUCAACCACAUGAGGAUCACCCAUGUAGAAGGCCCAUAUG | 29.6 | 162 | – | –
CAUAUGUCAGGAUAUUAUCUCAAGGUAUUCGUUACUAACGAUAAGAAGGGACAUGAGGAUCACCCAUGUGCCGC | 18.4 | 24.2 | – | –
CAUCUGUGAGGAUAUGGUGAGUAGUGCCUGAGCGCUGCUCACCAGAAGGCACAUGAGGAUCACCCAUGUAUGAC | 48.4 | 188 | – | –
CAUGAUCAUGUAGGAUAUAUACUGGAAUACAGUAUAGAAGGACAUGAGGAUCACCCAUGUUAUGUGCCUCCAAGUAAGAUCAUG | 18.5 | 24.7 | – | –
CAUGUCCUCACAGGAUAUGCUGGACUUUGUCCAGCAGAAGGGUGAACAUGAGGAUCACCCAUGUAAUGGACAUGUAUAUUUAAU | – | – | 801 | 50.9
CAUGUCUGAGGAUAUCGUUAUUUGUACAUGAGGAUCACCCAUGUCCUAUUUAUUAUAUUUCGAGAAGGCAGUGUAU | 16.9 | 18.2 | – | –
CAUGUGUAAGGAUAUGACAAUGGUAUCUUCGGAUACCAUUGUCAGAAGGUACAUGAGGAUCACCCAUGUAGAUC | 55 | 240 | – | –
CAUUAAUUCAUUAUAGUAAUUUUACAGGAUAUGUAACAUGAGGAUCACCCAUGUAUUCUUGGUUAACAGAAGGGUAUUACUUGU | 19.3 | 29.7 | – | –
CAUUAUGUUGAGGAUAUGCACCGGCUCACUGACGCAGAAGGCGACACAUGAGGAUCACCCAUGUCAGUUCGCGA | 15.5 | 15.8 | – | –
CAUUAUUAUCGAGGAUAUCCUAUUGAAAUUCUGGGAGAAGGCGGACUCAACAUGAGGAUCACCCAUGUGAGACGGAUGCUAGGG | 20.2 | 15.8 | – | –
CAUUGCGAAGGAUAUACAUGAGGAUCACCCAUGUGUUUCCUCACGCACGGGAGUAGCGGUAGAAGGUCGCAGAA | 14.7 | 29.4 | – | –
CCACGUCAGAUUAACAUGAGGAUCACCCAUGUCUUUUGACAUGAGGAUAUGGAUCCUAAUUGGAUCCAGAAGGCAUGGACGUGG | – | – | 963 | 96.9
CCAGAAUAGAAGGAUAUCGUGCUAUAGAGCGGAUGAGAAGGUCUGACAUGAGGAUCACCCAUGUGCACUUCAUG | 103 | 320 | – | –
CCAGACGUAGGAUAUACAUUUGGGUAAUCCCGCGGAUAAUUACAUGAGGAUCACCCAUGUAGAAGGGCGGUAAA | 38.7 | 28 | – | –
CCAGCAAAUGUAAGGAUAUGCUGGUCCUUGGAUCAGCAGAAGGUACAUGAGGAUCACCCAUGUCGUGGAGCUGG | 29.4 | 160 | – | –
CCAUAAAAGAUCCAAAAUUACAACAUGAGGAUCACCCAUGUGCAGGAUAUCGUGCCAGUGAAGUACGAGAAGGGCAGACACUGC | 450 | 487 | – | –
CCAUGCAUAGCGAUAUGAUCGAGAGAUCAUGUCGCUAAAUUUAGAAGGACAUGAGGAUCACCCAUGUAGGAUAUGGGAGCAUGG | – | – | 11.7 | 8.26
CCAUGCAUAGCGAUAUGAUCGAGAGAUCAUGUCGCUAAAUUUAGAAGGACAUGAGGAUCACCCAUGUAGGAUAUGGGAGCAUGU | – | – | 222 | 49.7

Sequence | apparent Kd [1] [nM] | apparent Kd [2] [nM] | apparent Kd [3] [nM] | apparent Kd [4] [nM]
CCAUGUUAGCAGGAUAUGCUAUUAAUCUUUUAUGCAGAAGGGCUUACAUGAGGAUCACCCAUGUAUUAAGUCAA | 14.1 | 47.8 | – | –
CCAUUUCUGUAAGGAUAUAUAAACAUGACGAUACAUGAGGAUCACCCAUGUGUAGAAGGUACAAAUACAUAUAAUACAAUGCUC | 13.1 | 11.7 | – | –
CCCAAACUUGGGCUUGGUGGUGCAUAGGAUAUGCUUGAACAUGAGGAUCACCCAUGUGCAACUGUGCAGAAGGGUGCAGGGCCU | – | – | 12.7 | 8.31
CCCAACGUAACGCCACGUUGAGAGCAGGAUAUUCCGCCGUGAUCUACAUGAGGAUCACCCAUGUGGAAGAAGGGCUACACAAAA | 16.3 | 146 | – | –
CCCAGUUAGGAAGGAUAUUGUACAUGAGGAUCACCCAUGUAAUAAAUGAGGAUCUCGGAUGUAUACAAGAAGGUCCGGAUAGGC | 71.6 | 136 | – | –
CCCAUCGCAUGAGGAUAUGCUCCGGUUUCCGGAGCAGAAGGCAUGUCAUAAGACAUGAGGAUCACCCAUGUAGUUAAGAUGGGA | – | – | 529 | 30.4
CCCAUCGCAUGAGGAUAUGGUCAGGUUUCCUGACCAGAAGGCAUGUCAUAAGACAUGAGGAUCACCCAUGUAGUUAAGAUGGGA | – | – | 672 | 47.5
CCCGAGGAAGGAUAUACAUGAGGAUCACCCAUGUGCGUUGGGACUGGCGUAGUCUUCAGUAGAAGGUCCGCGCC | 18.5 | 17.5 | – | –
CCCGCGAUGUCAGGAUAUAGUCGGAGGUGCAGACUAGAAGGGACAUGAGGAUCACCCAUGUGCGUAAACAUUUGAAACCCAGGU | 16.5 | 33.1 | – | –
CCCGCGAUGUCAGGAUAUAGUCGGAGGUGCAGACUAGAAGGGACAUGAGGAUCACCCAUGUGCGUGAACAUUUGAAACCCGGGU | 40.4 | 153 | – | –
CCCUAGAUCCGAGGAUAUACAAUCCGGAAACGGUACAUGAGGAUCACCCAUGUAGAAGGCGGAUCUACAGGUACUAAAGUACCC | 7.3 | 9.22 | – | –
CCCUCACAUGAGGAUCACCCAUGUCAGGAUAUCUCACAUCAGCCUUAGGCCGAUGUCUAGAGAAGGGACGUAUC | 22.7 | 30.3 | – | –
CCCUCACAUGAGGAUCACCCAUGUCCUAGCAGGUCAGGAUAUAGCCCGCAUCCGCUGCGGCUAGAAGGGACAGCUG | – | – | 244 | 105
CCCUCACAUGAGGAUCACCCAUGUUAGGAUAUCUACCAGGAGCCUAAAAUGGCCCAACGGAGAAGGAACGUGCA | 19.8 | 18.6 | – | –
CCCUCACCAGUCAGGAUAUCUUGUGCGAAAAUGCUAGAGAAGGGACAUGAGGAUCACCCAUGUGCCUGCAAGGA | 17.1 | 17.9 | – | –
CCCUCGGCGUGUAGAUACAUACAUGAGGAUCACCCAUGUGAGAAGGAUAUGCACGCGUGCUGCCGGCAGAAGGUCUAGAUGGUG | 25.4 | 29.8 | – | –
CCCUCGUAGUAGAAGGGCGGCCGAAAUCUGCACGCAGGAUAUACAUGAGGAUCACCCAUGUACUGAGCUGAAGAGCACUUGGAA | 15.1 | 14.5 | – | –
CCGAAACCUCAGAAGGACCACAUGAGGAUCACCCAUGUCAAGCAAAACGGUAGGAUAUGAGGGAAAUGUCGAUAUACCCGACAG | – | – | 7.9 | 4.72
CCGAAUGUCACAGGAUAUGGUCCGGGCACGCGACCAGAAGGGUGAUCUCACAUGAGGAUCACCCAUGUGCAGUUGUUAAGCUGC | – | – | 23.8 | 106
CCGAUAAGGAGAGGAUAUGGACAUGAGGAUCACCCAUGUACAUGGGAAUAUAUACUGAAUUUUUACUAGAAGGCUUACAUAAAU | 15.6 | 12.6 | – | –
CCGAUUAGCACAGGAUAUGGGAAUUCGUAGUUUCCAGAAGGGUGAGCCAAUACAUGAGGAUCACCCAUGUGCGGUAGGUCGAGA | – | – | 51.1 | 60.7
